Data reported in article PMC7395490 (Proceedings of the National Academy of Sciences of the …, 2020).
“And” between values parts separate entries of the source, which are not always exact repeats. Equal entries are not always repeated. “Also recorded” adds a separate entry of the source. Where two headings read alike, the source gives them in different places.

Key:
[1] = test system: NSG mice; test: Maximum tolerated dose; assay type: in vivo; settings: for start of notable symptoms of distress and inactivity: mice killed before end of 10-d study
In short: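 Weighed NSG mice received test compound dissolved in saline i.p. at 1, 2, 5 or 15 mpk, once daily for 10 consecutive days. Clinical observations and body weights were recorded daily. Surviving animals were killed with carbon dioxide at study end.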

[2] = test system: HCT116 xenograft tumors; test: Efficacy experiment 1: tumor volume, i.p. dosing; assay type: in vivo, NSG mice; settings: for tumor volumes at conclusion of study: day 28, Rh-PPO vs oxaliplatin 7.5 mpk i.p.
In short: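 NSG mice (23 to 34 g) were given 2.5 × 10^6 HCT116 cells in 100 μL McCoy's 5A with 10% FBS, s.c. in the right flank. At ~100 mm3 (11 to 12 d), mice were randomized (10 to 13/group). Test compound in saline was given i.p. three or four times weekly. Vehicle was 0.9% NaCl. Platinum reference in 5% dextrose was given i.p. twice weekly. Mice also received 2 mL s.c. saline twice weekly. Calipers twice weekly; TV = W2L/2.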

[3] = test system: HCT116 xenograft tumors; test: Survival rate and cause of death, efficacy experiment 1; assay type: in vivo, NSG mice
In short: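 HCT116 s.c. xenograft NSG mice received i.p. vehicle, test compound or platinum reference plus s.c. saline hydration; n = 10 to 13 per group. Mice were removed when found dead, when declining health required killing, or when tumor diameter exceeded 15 mm. Survival versus starting number gave Kaplan–Meier curves. ILS = (DaysT – DaysC)/DaysC against vehicle controls.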

[4] = Mouse body weights during i.p. treatment; assay type: in vivo, NSG mice; settings: Rh-PPO treatment groups, both i.p. schedules
[5] = Plasma pharmacokinetics after i.p. dose; assay type: in vivo, NSG mice; settings: for AUC0–8 h / Cmax / t1/2: mouse plasma
In short: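 After the final i.p. dose (0.5 or 1 mpk) in xenograft-bearing NSG mice, blood was taken by cardiac puncture at 0.5, 1, 2, 4 and 8 h (three mice/group/time) into heparinized vials on ice. Plasma was spun at 15,000 × g, 5 min, RT, and stored at −80 °C. Proteins were precipitated with acetonitrile containing a rhodium-complex internal standard. Intact complex was measured by LC-MS/MS; AUC0–8 h came from the concentration curve.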

[6] = Rhodium and platinum content of tissues after i.p. treatment; assay type: in vivo, NSG mice; settings: Rh-PPO 1 mpk, oxaliplatin 7.5 mpk i.p.
[7] = test system: HCT116 xenograft tumors; test: Intratumoral efficacy experiment; assay type: in vivo, NSG mice; settings: 1 mpk intratumoral
[8] = Aqueous solubility; assay type: physicochemical
[9] = Stability in rat plasma; assay type: in vitro ADME
[10] = Stability in rat liver microsomes; assay type: in vitro ADME
[11] = First mouse experiments exploring the administration route; assay type: in vivo
[12] = Histological analyses of collected tissues; assay type: in vivo, NSG mice; settings: Rh-PPO-treated mice, i.p.
[13] = test system: CRC cell lines; settings: on average across CRC cell lines; cited from earlier work
[14] = test system: HCT116O MMR-deficient cells; settings: cited from earlier work; for IC50: HCT116O MMR-deficient cells
[15] = cited from earlier work

## [Rh(chrysi)(phen)(2-(pyridine-2-yl)propan-2-ol]Cl2 [Rh-PPO]
[1]; 1, 2, 5 mpk i.p. daily
  body weight change in MTD study: lost body weight in a dose-dependent manner
[1]; 1 mpk i.p. daily for 10 d
  clinical observations: only mild symptoms of distress; also recorded: tolerated over a 10-d period with minor indications of systemic toxicity
[1]; 2 mpk i.p. daily
  start of notable symptoms of distress and inactivity: 4 days
[1]; 5 mpk i.p. daily
  start of notable symptoms of distress and inactivity: 2 days
[2]; Rh-PPO treatment groups (0.5 and 1 mpk i.p.), day 21, efficacy experiment 1
  reduction in tumor volume relative to vehicle: 25 ± 2.7% and 25%
[2]
  tumor volumes at conclusion of study: statistically similar tumor volumes
[3]; Rh-PPO 0.5/1 mpk, oxaliplatin 7.5 mpk i.p.
  increase in life span (ILS) relative to vehicle: 12%
[3]; Rh-PPO 1 mpk, oxaliplatin 7.5 mpk i.p.
  mice killed due to poor health and inactivity: 10%
[3]; both Rh-PPO treatment groups
  mice that died due to tumors reaching maximum allowable size (15 mm): 90%
[4]
  significant mouse weight loss (more than 15% of original body weight): neither treatment schedule resulted in significant mouse weight loss
[5]; 0.5 mpk i.p.
  AUC0–8 h: 1310 nM·h
  Cmax: 0.45 µM
  t1/2: 1.11 h
[5]; 1 mpk i.p.
  exposure level (Cmax) relative to in vitro cell IC50 of 250 nM: ~2.5 fold
  AUC0–8 h: 1520 nM·h
  Cmax: 0.65 µM
  t1/2: 1.79 h
[5]; i.p. dosing, 0.5 and 1 mpk
  time to peak plasma concentration: ≤ 30 min
[5]; read-out: maximum plasma concentration (Cmax), 1 mpk i.p.
  Cmax: 0.65 µM
[6]
  distribution of metal among organs: accumulation of rhodium most significantly in the liver
[7]
  toxicity of intratumoral administration: significant systemic toxicity; also recorded: unacceptably toxic
[8]
  aqueous solubility: high aqueous solubility
[9]
  stability in rat plasma: up to 4 h
[10]
  stability in rat liver microsomes: up to 4 h
[11]; 20 mpk i.v.
  tolerability of i.v. administration: not well tolerated
[11]; oral
  oral bioavailability: zero oral bioavailability
[12]
  organ morphology (histology): normal organ morphology
[13]
  potency relative to cisplatin: five times more potent
[14]
  IC50: 0.25 µM
[14]; MMR-deficient HCT116O vs matched MMR-proficient HCT116N
  cytotoxicity toward HCT116O compared to HCT116N cells: highly potent and selective cytotoxicity

## O=C1[O][Pt]2([NH][C@@H]3CCCC[C@H]3[NH]2)[O]C1=O [oxaliplatin, reference compound]
[2]
  tumor volumes at conclusion of study: statistically similar tumor volumes
[3]; 7.5 mpk i.p.
  mouse deaths: found dead in cage: 45.5%
[6]
  distribution of metal among organs: platinum was distributed evenly
[14]
  IC50: 27.5 µM
[15]
  half-life: 0.235 h
